Activity calls are given as the source filed them. No cut-off for these calls is given here.
Columns and labels:
GM15850 [1] = test: Protection against DEM-induced loss of mitochondrial membrane potential in human GM15850 cells at 5 uM after 16 hrs using TMRM/JC-1 staining by flow cytometry analysis relative to control; type: functional
Summary of the method: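 FRDA lymphocytes were pretreated with compound for 16 h, then given 5 mM DEM for 140 min. Cells were washed twice with PBS and stained with 250 nM TMRM in PBS-glucose for 15 min at 37 °C in the dark. Flow cytometry read the FL2-H channel (488 nm excitation), 10 000 events, with FCCP as the depolarized control. Result is the % of cells with intact Δψm (top right quadrant). Mean ± SEM of three experiments in duplicate.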

GM15850 [2] = test: Antioxidant activity in human GM15850 cells assessed as inhibition of glutathione depletion-induced ROS production at 5 uM after 16 hrs using DCFH-DA staining by flow cytometry analysis; type: functional, cell-based
Summary of the method: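 FRDA lymphocytes (5 × 10⁵ cells in 1 mL) were pretreated with compound for 16 h at 37 °C in 5% CO2. GSH was then depleted with 5 mM diethyl maleate for 80 min. Cells were washed and loaded with 10 μM DCFH-DA in PBS with 20 mM glucose for 20 min at 37 °C in the dark. DCF was measured by flow cytometry (488 nm, FL1-H), 10 000 events. Two experiments in duplicate, mean ± SEM.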

CCRF-CEM = test: Antioxidant activity in human CEM cells assessed as inhibition of glutathione depletion-induced ROS production at 5 uM after 16 hrs using DCFH-DA staining by flow cytometry analysis; type: functional, cell-based
Summary of the method: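 CEM leukemia lymphocytes (5 × 10⁵ cells in 1 mL) were given compound for 16 h at 37 °C in 5% CO2. They were then exposed to 5 mM diethyl maleate for 40 min to deplete GSH. After a PBS wash they were stained with 10 μM DCFH-DA in PBS with 20 mM glucose for 20 min at 37 °C in the dark. DCF fluorescence was read by flow cytometry (488 nm excitation, FL1-H), 10 000 events. Mean ± SEM of two experiments, each in duplicate.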

GM15850 [3] = test: Cytoprotective activity in human GM15850 cells assessed as glutathione depletion-induced reduction of cell viability at 5 uM after 17 hrs by trypan blue exclusion assay relative to control; type: functional
Summary of the method: (§1)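 FRDA lymphocytes were grown in RPMI 1640 with 15% fetal calf serum and 2 mM glutamine. Cells seeded at 5 × 10⁵ cells/mL were preincubated with compound for 17 h at 37 °C, then given 5 mM DEM for a further 6 h. Viability was scored by 0.4% trypan blue exclusion on a hemacytometer, counting at least 500 cells per group. Values are % of the untreated control (100%). Mean ± SEM, n = 3.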

[4] = Antioxidant activity in human GM15850 cells assessed as inhibition of glutathione depletion-induced lipid peroxidation at 5 uM after 16 hrs using C11-BODIPY581/591 by FACS analysis relative to control; type: functional; design: scale not given: the % may be the effect or the level left
Summary of the method: (§2)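 FRDA lymphocytes at 5 × 10⁵ cells/mL received compound (5 or 10 μM final) for 16 h at 37 °C. Cells were loaded with 1 μM C11-BODIPY581/591 in phenol red-free RPMI for 30 min in the dark, then stressed with 5 mM DEM for 2 h. After washing, green (oxidized) fluorescence was read by FACS, 10 000 events. Scavenging % = [(100 − % mean)/(100 − % mean of untreated control)] × 100. Duplicates, three independent experiments.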

[5] = Antioxidant activity in human GM15850 cells assessed as inhibition of glutathione depletion-induced lipid peroxidation at 10 uM after 16 hrs using C11-BODIPY581/591 by FACS analysis relative to control; type: functional; design: scale not given: the % may be the effect or the level left; summary of the method: as §2
GM15850 [6] = test: Cytoprotective activity in human GM15850 cells assessed as glutathione depletion-induced reduction of cell viability at 2.5 uM after 17 hrs by trypan blue exclusion assay relative to control; type: functional; summary of the method: as §1
GM15850 [7] = test: Cytoprotective activity in human GM15850 cells assessed as glutathione depletion-induced reduction of cell viability at 0.25 uM after 17 hrs by trypan blue exclusion assay relative to control; type: functional; summary of the method: as §1
GM15850 [8] = test: Cytoprotective activity in human GM15850 cells assessed as glutathione depletion-induced reduction of cell viability at 0.125 uM after 17 hrs by trypan blue exclusion assay relative to control; type: functional; summary of the method: as §1

SMILES: CCCCCCCCCCCCCC1=C(O)C(=O)C=C(NCCCC(=O)OC(C)(C)C)C1=O
- Activity (GM15850 [1]): 40%
- Activity (GM15850 [2]): Active
- Activity (CCRF-CEM): Active
- Activity (GM15850 [3]): 50%
- Activity [4]: 26%
- Activity [5]: 37%

SMILES: CCCCCCCCCCCCCC1=C(OC)C(=O)C=C(NCCCC(=O)OC(C)(C)C)C1=O
- Activity (GM15850 [1]): 85%
- Activity (GM15850 [2]): Active
- Activity (GM15850 [6]): 84%
- Activity (CCRF-CEM): Active
- Activity (GM15850 [3]): 93%
- Activity [4]: 72%
- Activity (GM15850 [7]): 58%
- Activity (GM15850 [8]): 48%
- Activity [5]: 86%

SMILES: CCCCCCCCCCCCCC1=C(OC)C(=O)C=C(NCCCC(=O)O)C1=O
- Activity (GM15850 [1]): 60%
- Activity (GM15850 [2]): Active
- Activity (CCRF-CEM): Active
- Activity (GM15850 [3]): 74%
- Activity [4]: 41%
- Activity [5]: 51%

SMILES: CCCCCCCCCCCCCC1=C(O)C(=O)C=C(NCCCC(=O)O)C1=O
- Activity (GM15850 [1]): 27%
- Activity (GM15850 [2]): Active
- Activity (CCRF-CEM): Active
- Activity (GM15850 [3]): 36%
- Activity [4]: 8%
- Activity [5]: 24%
